A short description of series [1]: Compound was evaluated for the secretion of interleukin-6 (IL-6) by macrophages incubated in the presence of antigen Keyhole Limpet Hemocyanin (KLH) at concentration of 2 x 10E-8 M. Type of series: functional. In a few lines:
(§1)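 Thioglycollate-elicited peritoneal macrophages from (BALB/c x C3H.eb)F1 mice (6-8 weeks), >90% pure, cultured at 10⁶/mL in DMEM for 48 h at 37 °C, 5% CO₂. Incubated 20 h in triplicate with KLH plus peptide (2 × 10^-7 to 2 × 10^-9 M). Pooled supernatants were assayed for IL-6 by B9 hybridoma proliferation ([³H]thymidine, 2-fold dilutions), giving arbitrary units with KLH alone set at 1000 units. Three experiments were averaged.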

A short description of series [2]: Compound was evaluated for the secretion of interleukin-6 (IL-6) by macrophages incubated in the presence of antigen Keyhole Limpet Hemocyanin (KLH) at concentration of 2 x 10E-7 M. The format is functional. The method, boiled down: as §1
Series [3] in a line: Compound was evaluated for the secretion of interleukin-6 (IL-6) by macrophages incubated in the presence of antigen Keyhole Limpet Hemocyanin (KLH) at concentration of 2 x 10E-9 M. The format is functional. The method, boiled down: as §1
The nature of series [4]: Plasma half life of compound reported. Type of series: ADME, cell-free. In a few lines: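 Peptide (0.5 mg) was incubated in 0.5 mL human serum at 37 °C. Aliquots were taken at 0-240 min, boiled at 90-95 °C for 5 min, diluted with water and centrifuged. Intact peptide was quantified by isocratic RP-HPLC at 220 nm, with peak area referenced to an internal serum peak and time 0 set at 100%. Half-life was read from the degradation time course.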

Where a SMILES comes first, the peptide text is derived from it.

On to `C[C@@H](O)[C@H](N)C(=O)N[C@@H](CCCCN)C(=O)N1CCC[C@H]1C(=O)N[C@@H](CCCN=C(N)N)C(=O)O` (H-TKPR-OH), for which the Secretion was determined as 42% in series [1], 78% in series [2] and 32% in series [3].

For the compound `C[C@@H](O)[C@H](N)C(=O)N[C@]1(C(=O)N2CCC[C@H]2C(=O)N[C@@H](CCCN=C(N)N)C(=O)O)C[C@@H](CN)C1`, the Secretion in series [1] turned out to be 54%; in series [2] it was 68%.

As to `C[C@@H](O)[C@H](N)C(=O)NC1(C(=O)N2CCC[C@H]2C(=O)N[C@@H](CCCN=C(N)N)C(=O)O)CC(CCN)C1` (some centres undefined), the half-life in series [4] was found to be 13 min.

With `NCCCC[C@H](NC(=O)[C@]1(N)C[C@H](CO)C1)C(=O)N1CCC[C@H]1C(=O)N[C@@H](CCCN=C(N)N)C(=O)O`, the Secretion in series [1] was determined as 29%; in series [2], 125%.

As to `C[C@@H](O)[C@H](N)C(=O)N[C@@H](CCCCN)C(=O)N1CCC[C@H]1C(=O)N[C@]1(C(=O)O)C[C@@H](CN=C(N)N)C1`, in series [4], the half-life came out at 11 min.

For the compound `C[C@@H]1CC[C@]1(NC(=O)[C@H](CCCCN)NC(=O)[C@@H](N)[C@@H](C)O)C(=O)N[C@@H](CCCNC(=N)N)C(=O)O` (stereo in doubt; 27a), the Secretion in series [1] was 95%; in series [2], 141%. The compound also registered a half-life in series [4] of 25 min.

`C[C@@H]1CC[C@]1(NC(=O)[C@H](CCCCN)NC(=O)[C@@H](N)[C@@H](C)O)C(=O)N[C@@H](CCCNC(=N)N)C(=O)O` (stereo in doubt; 27b): the T1/2 in series [4] is 15 min.

For the compound `C[C@@H]1CC[C@]1(NC(=O)[C@H](CCCCN)NC(=O)[C@@H](N)[C@@H](C)O)C(=O)N[C@@H](CCCNC(=N)N)C(=O)O` (stereo in doubt; 27), the Secretion in series [2] was found to be 30%.

For orientation: half-life means the time needed for the level to fall by half in the phase considered. Read a low half-life as rapid decline.
